{"source": "ChEMBL document CHEMBL5678817", "about": "“FTBMT, a Novel and Selective GPR52 Agonist, Demonstrates Antipsychotic-Like and Procognitive Effects in Rodents, Revealing a Potential Therapeutic Agent for Schizophrenia” (J Pharmacol Exp Ther, 2017)", "key": {"[1]": {"molecular_target": "Phosphodiesterase 3 (Homo sapiens) (UniProt Q14432+Q13370)", "assay": "Inhibition of PDE3 (unknown origin) at 10 uM relative to control", "assay_type": "protein assay", "method_in_brief": "(§1)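 Enzyme activity assays from the same 98-target biochemical panel. Single test concentration of 10 µM. Read-out is % inhibition of enzyme activity relative to control; negative percentages indicate activation of the enzyme.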"}, "[2]": {"molecular_target": "G-protein coupled receptor 52 (Mus musculus) (UniProt P0C5J4)", "sequence (P0C5J4 whole entry)": "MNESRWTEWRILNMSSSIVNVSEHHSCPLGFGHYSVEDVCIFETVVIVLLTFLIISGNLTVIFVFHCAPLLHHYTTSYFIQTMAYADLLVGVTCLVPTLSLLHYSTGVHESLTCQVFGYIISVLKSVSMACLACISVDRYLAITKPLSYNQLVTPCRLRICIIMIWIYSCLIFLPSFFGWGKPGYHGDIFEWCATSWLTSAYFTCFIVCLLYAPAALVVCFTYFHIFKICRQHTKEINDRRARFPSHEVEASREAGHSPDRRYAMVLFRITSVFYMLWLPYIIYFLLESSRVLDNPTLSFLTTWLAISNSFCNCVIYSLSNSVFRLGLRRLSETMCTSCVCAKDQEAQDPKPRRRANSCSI", "assay": "[…] agonist activity at GPR52 in ICR mouse assessed as increase in DARPP-32 phosphorylation at thr34 residue upto 1 uM incubated for 5 mins", "assay_type": "functional", "method_in_brief": "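Acute 500 μm coronal NAc slices from male ICR mice (8–10 weeks) recovered 60 min at 30 °C in oxygenated Krebs-HCO3 pH 7.4 (adenosine deaminase for first 30 min). Exposed 5 min to 0.01–1 μM, frozen, denatured in 1% SDS with 50 mM NaF. Phospho-Thr34 and total DARPP32 quantified by Western blot densitometry; n = 9.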"}, "[3]": {"molecular_target": "Glutamate [NMDA] receptor (Homo sapiens) (UniProt Q05586+Q12879+Q13224+O15399+O60391+Q14957+Q8TCU5)", "assay": "Inhibition of Glutamate NMDA receptor (unknown origin) at 10 uM in presence of glycine relative to control", "assay_type": "protein-complex assay", "method_in_brief": "(§2)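 Part of a 98-target external biochemical selectivity panel that used radioligand/receptor binding-type assays. Compound tested once at 10 µM. Results are reported as % inhibition versus control; negative values mean stimulation of receptor activity.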"}, "[4]": {"molecular_target": "GABA-A receptor; anion channel (Homo sapiens) (UniProt P14867+P47870+P18507+P28472+P48169+Q99928+Q9UN88+P34903+O00591+O14764+Q8N1C3+P18505+P78334+P47869+P31644+Q16445)", "assay": "Inhibition of GABAA receptor (unknown origin) at 10 uM in presence of muscimol relative to control", "assay_type": "protein-complex assay", "method_in_brief": "as §2"}, "[5]": {"molecular_target": "G protein-coupled receptor 52 (Rattus norvegicus, UniProt A0A8I5ZQK1)", "sequence (A0A8I5ZQK1 whole entry)": "as the sequence (P0C5J4 whole entry) above, with M14V, E250D, E333Q, A342G, Q348R counted along it", "assay": "Agonist activity at rat GPR52 expressed in CHO cells assessed as increase in intracellular cAMP level incubated for 30 mins by Alphascreen assay", "assay_type": "cell-based", "method_in_brief": "(§3)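 CHO cells stably expressing human, mouse or rat GPR52, plus naïve CHO cells, at 10,000 cells/well. Stimulated in cAMP assay buffer for 30 min at 37 °C. Intracellular cAMP read by AlphaScreen.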"}, "[6]": {"molecular_target": "Androgen receptor (Homo sapiens) (UniProt P10275)", "sequence (P10275 whole entry)": "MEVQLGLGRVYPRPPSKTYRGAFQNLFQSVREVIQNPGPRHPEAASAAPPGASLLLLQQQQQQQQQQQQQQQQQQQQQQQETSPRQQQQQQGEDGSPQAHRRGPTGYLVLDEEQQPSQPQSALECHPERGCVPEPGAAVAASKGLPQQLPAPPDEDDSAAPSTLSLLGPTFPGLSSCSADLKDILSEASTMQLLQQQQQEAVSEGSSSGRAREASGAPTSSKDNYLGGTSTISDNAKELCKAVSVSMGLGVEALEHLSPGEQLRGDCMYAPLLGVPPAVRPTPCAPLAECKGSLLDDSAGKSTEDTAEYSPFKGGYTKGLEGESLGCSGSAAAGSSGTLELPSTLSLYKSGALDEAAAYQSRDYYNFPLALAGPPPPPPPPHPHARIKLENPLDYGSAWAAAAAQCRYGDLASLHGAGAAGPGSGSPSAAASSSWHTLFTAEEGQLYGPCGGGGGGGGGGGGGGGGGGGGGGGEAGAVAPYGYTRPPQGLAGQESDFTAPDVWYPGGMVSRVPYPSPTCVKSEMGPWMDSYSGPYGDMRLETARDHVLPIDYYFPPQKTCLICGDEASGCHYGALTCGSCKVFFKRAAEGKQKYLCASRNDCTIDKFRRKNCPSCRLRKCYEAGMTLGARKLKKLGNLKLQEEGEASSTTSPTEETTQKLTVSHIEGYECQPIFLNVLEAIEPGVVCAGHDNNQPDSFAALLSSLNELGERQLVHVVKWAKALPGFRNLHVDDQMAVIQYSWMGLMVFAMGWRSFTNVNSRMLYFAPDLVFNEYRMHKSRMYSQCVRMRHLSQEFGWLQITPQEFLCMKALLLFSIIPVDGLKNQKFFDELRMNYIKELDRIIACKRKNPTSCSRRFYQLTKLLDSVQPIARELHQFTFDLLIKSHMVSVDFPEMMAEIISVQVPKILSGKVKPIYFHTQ", "assay": "Inhibition of Androgen receptor (unknown origin) at 10 uM relative to control", "method_in_brief": "(§4)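 Single-point screen at 10 μM across receptor, ion channel and enzyme binding or activity assays. Expressed as percent inhibition versus control; negative values denote stimulation.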"}, "[7]": {"molecular_target": "Serotonin 3 (5-HT3) receptor (Homo sapiens) (UniProt P46098+A5X5Y0+O95264+Q70Z44+Q8WXA8)", "assay": "Inhibition of Serotonin 5-HT3 receptor (unknown origin) at 10 uM relative to control", "assay_type": "protein-complex assay", "method_in_brief": "as §2"}, "[8]": {"molecular_target": "Type-2 angiotensin II receptor (Homo sapiens) (UniProt P50052)", "sequence (P50052 whole entry)": "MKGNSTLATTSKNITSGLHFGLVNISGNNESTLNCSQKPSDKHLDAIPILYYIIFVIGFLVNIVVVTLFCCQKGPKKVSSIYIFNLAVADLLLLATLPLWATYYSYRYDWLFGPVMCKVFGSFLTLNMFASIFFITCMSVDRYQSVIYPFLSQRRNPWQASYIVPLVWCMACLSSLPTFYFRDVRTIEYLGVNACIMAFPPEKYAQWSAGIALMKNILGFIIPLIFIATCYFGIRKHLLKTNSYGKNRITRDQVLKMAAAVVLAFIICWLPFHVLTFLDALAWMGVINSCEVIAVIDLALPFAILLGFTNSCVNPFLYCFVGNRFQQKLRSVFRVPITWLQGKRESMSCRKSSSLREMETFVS", "assay": "Inhibition of AT2 receptor (unknown origin) at 10 uM relative to control", "method_in_brief": "as §4"}, "[9]": {"molecular_target": "Cholecystokinin receptor type A (Homo sapiens) (UniProt P32238)", "sequence (P32238 whole entry)": "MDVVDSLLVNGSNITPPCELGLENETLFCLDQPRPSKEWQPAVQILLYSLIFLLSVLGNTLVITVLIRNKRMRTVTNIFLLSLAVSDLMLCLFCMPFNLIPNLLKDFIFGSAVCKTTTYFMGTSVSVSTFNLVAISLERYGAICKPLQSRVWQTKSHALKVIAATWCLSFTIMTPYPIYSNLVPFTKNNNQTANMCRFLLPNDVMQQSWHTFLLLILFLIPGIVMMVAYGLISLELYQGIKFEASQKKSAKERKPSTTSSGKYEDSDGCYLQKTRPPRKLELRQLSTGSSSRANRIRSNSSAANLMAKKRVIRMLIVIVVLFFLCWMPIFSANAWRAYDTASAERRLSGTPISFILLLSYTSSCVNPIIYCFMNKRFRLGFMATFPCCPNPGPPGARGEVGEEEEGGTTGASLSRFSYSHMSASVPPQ", "assay": "Inhibition of CCK1 receptor (unknown origin) at 10 uM relative to control", "method_in_brief": "as §4"}, "Homo sapiens [10]": {"species": "Homo sapiens", "assay": "Inhibition of Sodium channel Site 2 (unknown origin) at 10 uM relative to control", "method_in_brief": "(§5)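 Binding and enzyme panel run by an outside contractor against receptors, ion channels and enzymes. Each assay used a single 10 μM test concentration, and results are expressed as percent inhibition. A negative value means stimulation of receptor activity or activation of enzyme activity.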"}, "[11]": {"molecular_target": "G protein-coupled receptor 52 (Rattus norvegicus) (UniProt A0A8I5ZQK1)", "sequence (A0A8I5ZQK1 as listed by the source)": "as the sequence (P0C5J4 whole entry) above, with M14V, E250D, E333Q, A342G, Q348R counted along it", "assay": "Agonist activity at GPR52 in rat Striatal neuron assessed as increase in CREB phosphorylation […] by Alphascreen assay", "assay_type": "cell-based", "details": "filed as agonist"}, "[12]": {"molecular_target": "G-protein coupled receptor 52 (Mus musculus, UniProt P0C5J4)", "sequence (P0C5J4 whole entry)": "as the sequence (P0C5J4 whole entry) above", "assay": "Agonist activity at mouse GPR52 expressed in CHO cells assessed as increase in intracellular cAMP level incubated for 30 mins by Alphascreen assay", "assay_type": "functional, cell-based", "method_in_brief": "as §3"}, "Mus musculus": {"test_system": "Mus musculus", "assay": "Antipsychotic activity in GPR52 knockout mouse assessed as increase in phosphorylated CREB level in striatum at 30 mg/kg, po incubated for 60 mins by ELISA analysis", "assay_type": "functional, organism-based"}, "Rattus norvegicus [13]": {"test_system": "Rattus norvegicus", "assay": "Pro-cognitive activity in Long-Evans rat assessed as increase in exploration time for novel object at 3 to 10 mg/kg, po measured after 3 mins by NORT test", "assay_type": "functional, organism-based", "details": "dose 3-10 mg/kg", "method_in_brief": "(§6)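 Male Long-Evans rats (7 weeks) were habituated to a 40 × 40 × 50 cm box for 10 min. The acquisition trial was 3 min with two identical objects. Oral dosing at 3 or 10 mg/kg followed immediately after acquisition. The 3-min retention trial, with one familiar and one novel object, ran 48 h later. Exploration was hand-scored by a blinded scorer, and NDI = novel/total × 100. n = 10.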"}, "[14]": {"molecular_target": "Collagenase 3 (Homo sapiens) (UniProt P45452)", "assay": "Inhibition of MMP13 (unknown origin) at 10 uM relative to control", "method_in_brief": "as §1"}, "[15]": {"molecular_target": "Adenosine receptor A1 (Homo sapiens) (UniProt P30542)", "sequence (P30542 whole entry)": "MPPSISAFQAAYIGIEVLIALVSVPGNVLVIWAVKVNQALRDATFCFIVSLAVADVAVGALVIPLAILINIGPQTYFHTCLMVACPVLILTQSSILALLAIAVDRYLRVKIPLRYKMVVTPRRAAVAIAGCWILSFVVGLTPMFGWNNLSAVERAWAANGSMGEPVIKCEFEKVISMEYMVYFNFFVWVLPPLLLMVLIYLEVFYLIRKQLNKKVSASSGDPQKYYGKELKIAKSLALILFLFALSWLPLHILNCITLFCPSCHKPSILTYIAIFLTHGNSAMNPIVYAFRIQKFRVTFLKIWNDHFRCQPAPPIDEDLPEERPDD", "assay": "Inhibition of Adenosine A1 receptor (unknown origin) at 10 uM relative to control", "method_in_brief": "as §4"}, "[16]": {"molecular_target": "MAO-B (amine oxidase [flavin-containing] B) (Homo sapiens, UniProt P27338)", "sequence (P27338 whole entry)": "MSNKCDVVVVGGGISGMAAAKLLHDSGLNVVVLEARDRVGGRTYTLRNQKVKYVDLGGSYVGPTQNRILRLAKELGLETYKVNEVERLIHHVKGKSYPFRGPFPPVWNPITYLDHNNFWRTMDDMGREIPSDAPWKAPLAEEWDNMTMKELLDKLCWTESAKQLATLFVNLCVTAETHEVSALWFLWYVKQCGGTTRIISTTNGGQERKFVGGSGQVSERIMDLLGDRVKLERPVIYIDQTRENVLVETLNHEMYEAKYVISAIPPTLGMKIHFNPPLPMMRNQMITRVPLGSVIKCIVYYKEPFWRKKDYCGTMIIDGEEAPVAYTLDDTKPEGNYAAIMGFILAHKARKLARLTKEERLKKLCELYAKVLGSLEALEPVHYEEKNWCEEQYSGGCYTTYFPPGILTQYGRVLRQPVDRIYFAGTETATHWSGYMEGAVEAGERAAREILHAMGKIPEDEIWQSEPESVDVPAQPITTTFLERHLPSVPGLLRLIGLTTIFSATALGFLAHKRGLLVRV", "assay": "Inhibition of MAO-B (unknown origin) at 10 uM relative to control", "method_in_brief": "as §1"}, "[17]": {"molecular_target": "cGMP-specific 3',5'-cyclic phosphodiesterase (Homo sapiens) (UniProt O76074)", "assay": "Inhibition of PDE5 (unknown origin) at 10 uM relative to control", "method_in_brief": "as §1"}, "[18]": {"molecular_target": "Muscarinic acetylcholine receptor M1 (Homo sapiens) (UniProt P11229)", "sequence (P11229 whole entry)": "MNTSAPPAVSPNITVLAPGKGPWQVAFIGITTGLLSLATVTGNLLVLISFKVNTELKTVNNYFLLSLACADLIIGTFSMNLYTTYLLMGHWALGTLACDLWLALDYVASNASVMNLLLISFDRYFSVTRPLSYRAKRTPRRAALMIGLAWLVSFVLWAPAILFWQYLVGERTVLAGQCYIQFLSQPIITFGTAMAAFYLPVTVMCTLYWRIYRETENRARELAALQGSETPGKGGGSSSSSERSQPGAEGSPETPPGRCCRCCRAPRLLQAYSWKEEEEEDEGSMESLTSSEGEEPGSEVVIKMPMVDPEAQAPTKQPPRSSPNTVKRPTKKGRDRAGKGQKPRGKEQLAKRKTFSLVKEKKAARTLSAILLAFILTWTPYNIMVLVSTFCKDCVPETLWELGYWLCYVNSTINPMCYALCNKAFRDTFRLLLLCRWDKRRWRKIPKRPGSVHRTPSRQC", "assay": "Inhibition of Muscarinic M1 receptor (unknown origin) at 10 uM relative to control", "method_in_brief": "as §2"}, "[19]": {"molecular_target": "Mu-type opioid receptor (Homo sapiens) (UniProt P35372)", "sequence (P35372 whole entry)": "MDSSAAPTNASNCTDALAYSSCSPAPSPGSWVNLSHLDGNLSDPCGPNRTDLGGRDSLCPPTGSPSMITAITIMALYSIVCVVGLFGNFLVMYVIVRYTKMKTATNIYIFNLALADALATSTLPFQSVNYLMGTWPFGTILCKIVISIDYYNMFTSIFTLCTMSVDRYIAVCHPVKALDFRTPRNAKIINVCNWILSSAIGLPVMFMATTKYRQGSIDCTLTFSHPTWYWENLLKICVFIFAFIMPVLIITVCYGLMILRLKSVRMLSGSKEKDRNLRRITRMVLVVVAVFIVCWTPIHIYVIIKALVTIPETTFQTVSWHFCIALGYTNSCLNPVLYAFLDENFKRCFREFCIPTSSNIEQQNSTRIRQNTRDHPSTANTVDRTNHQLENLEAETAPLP", "assay": "Inhibition of mu opioid receptor (unknown origin) at 10 uM relative to control", "method_in_brief": "as §5"}, "Homo sapiens [20]": {"species": "Homo sapiens", "assay": "Inhibition of NA+/K+ ATPase (unknown origin) at 10 uM relative to control", "method_in_brief": "as §1"}, "[21]": {"molecular_target": "Small conductance calcium-activated potassium channel protein 2 (Homo sapiens) (UniProt Q9H2S1)", "sequence (Q9H2S1 whole entry)": "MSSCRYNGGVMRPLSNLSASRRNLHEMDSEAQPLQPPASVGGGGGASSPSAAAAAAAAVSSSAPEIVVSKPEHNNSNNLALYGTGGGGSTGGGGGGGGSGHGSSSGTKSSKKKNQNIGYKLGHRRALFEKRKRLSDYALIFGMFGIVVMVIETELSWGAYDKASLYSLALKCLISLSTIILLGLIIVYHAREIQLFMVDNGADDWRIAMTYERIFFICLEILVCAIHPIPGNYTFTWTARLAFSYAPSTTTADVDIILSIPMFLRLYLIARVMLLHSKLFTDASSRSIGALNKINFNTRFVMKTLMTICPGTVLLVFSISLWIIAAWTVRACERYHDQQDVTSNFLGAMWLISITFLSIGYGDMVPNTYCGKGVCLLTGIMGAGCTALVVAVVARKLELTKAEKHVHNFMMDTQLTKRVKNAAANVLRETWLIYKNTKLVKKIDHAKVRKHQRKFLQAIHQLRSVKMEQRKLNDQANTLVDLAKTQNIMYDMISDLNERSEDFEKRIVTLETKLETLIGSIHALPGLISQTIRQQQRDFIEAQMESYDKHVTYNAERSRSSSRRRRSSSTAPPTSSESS", "assay": "Inhibition of SKCA2 (unknown origin) at 10 uM relative to control", "method_in_brief": "as §2"}, "Homo sapiens [22]": {"species": "Homo sapiens", "assay": "Inhibition of non-selective GABAB receptor (unknown origin) at 10 uM relative to control", "method_in_brief": "as §5"}, "[23]": {"molecular_target": "Voltage-gated L-type calcium channel (Homo sapiens, UniProt O60840+Q01668+Q13698+Q13936)", "assay": "Inhibition of Calcium channel L-type (unknown origin) at 10 uM in presence of dihydropyridine relative to control", "assay_type": "protein assay", "details": "probe dihydropyridine", "method_in_brief": "as §4"}, "Homo sapiens [24]": {"species": "Homo sapiens", "assay": "Inhibition of Nicotinic acetylcholine receptor (unknown origin) at 10 uM relative to control", "method_in_brief": "as §2"}, "Rattus norvegicus [25]": {"test_system": "Rattus norvegicus", "assay": "Pro-cognitive activity in Long-Evans rat assessed as discrimination index at 3 to 10 mg/kg, po measured after 3 mins by NORT test", "assay_type": "functional, organism-based", "details": "dose 3-10 mg/kg", "method_in_brief": "as §6"}, "Homo sapiens [26]": {"species": "Homo sapiens", "assay": "Inhibition of Ca2+ ATPase (unknown origin) at 10 uM relative to control", "method_in_brief": "as §4"}, "Homo sapiens [27]": {"species": "Homo sapiens", "assay": "Inhibition of EGF receptor (unknown origin) at 10 uM relative to control", "method_in_brief": "as §1"}}, "note": "Activity calls are given as the source filed them. No cut-off for these calls is given here."}
{"smiles": "Cc1cc(-n2nc(Cc3cc(F)cc(C(F)(F)F)c3)nc2C)ccc1C(N)=O", "note": "[TP-024]", "values": [{"measurement": "inhibition", "setting": "[1]", "value": 28, "unit": "%"}, {"measurement": "Activity", "setting": "[2]", "value": "Active"}, {"measurement": "inhibition", "setting": "[3]", "value": 3, "unit": "%"}, {"measurement": "inhibition", "setting": "[4]", "value": -1, "unit": "%"}, {"measurement": "EC50", "setting": "[5]", "value": 0.135, "unit": "µM"}, {"measurement": "inhibition", "setting": "[6]", "value": 5, "unit": "%"}, {"measurement": "inhibition", "setting": "[7]", "value": 10, "unit": "%"}, {"measurement": "inhibition", "setting": "[8]", "value": 1, "unit": "%"}, {"measurement": "inhibition", "setting": "[9]", "value": 6, "unit": "%"}, {"measurement": "inhibition", "setting": "Homo sapiens [10]", "value": 1, "unit": "%"}, {"measurement": "Activity", "setting": "[11]", "value": "Active"}, {"measurement": "EC50", "setting": "[12]", "value": 0.141, "unit": "µM"}, {"measurement": "Activity", "setting": "Mus musculus", "value": "inactive"}, {"measurement": "Activity", "setting": "Rattus norvegicus [13]", "value": "Active"}, {"measurement": "inhibition", "setting": "[14]", "value": 1, "unit": "%"}, {"measurement": "inhibition", "setting": "[15]", "value": 33, "unit": "%"}, {"measurement": "inhibition at 10 µM", "setting": "[16]", "value": 26, "unit": "%"}, {"measurement": "inhibition", "setting": "[17]", "value": 24, "unit": "%"}, {"measurement": "inhibition", "setting": "[18]", "value": 4, "unit": "%"}, {"measurement": "inhibition", "setting": "[19]", "value": -10, "unit": "%"}, {"measurement": "inhibition", "setting": "Homo sapiens [20]", "value": -2, "unit": "%"}, {"measurement": "inhibition", "setting": "[21]", "value": -1, "unit": "%"}, {"measurement": "inhibition", "setting": "Homo sapiens [22]", "value": 0, "unit": "%"}, {"measurement": "inhibition at 10 µM", "setting": "[23]", "value": -2, "unit": "%"}, {"measurement": "inhibition", "setting": "Homo sapiens [24]", "value": -2, "unit": "%"}, {"measurement": "Activity", "setting": "Rattus norvegicus [25]", "value": "Active"}, {"measurement": "inhibition", "setting": "Homo sapiens [26]", "value": -1, "unit": "%"}, {"measurement": "inhibition", "setting": "Homo sapiens [27]", "value": -1, "unit": "%"}]}
